# Measured values reported in ChEMBL document CHEMBL3351863, “Optimization of 2-phenyl-pyrimidine-4-carboxamides towards potent, orally bioavailable and selective P2Y(12) antagonists for inhibition of platelet aggregation” (Bioorg Med Chem Lett, 2014).
# Active and inactive are the calls of the source. The calls are words filed in the database; no cut-off is given here.
# Columns and labels:
# P2Y purinoceptor 12 = P2Y purinoceptor 12 (Homo sapiens, UniProt Q9H244); test: Displacement of [3H]-2-methyl-thio-adenosine 5'-diphosphate from human recombinant P2Y12 expressed in CHO cell membranes by scintillation counting method
# P2Y purinoceptor 12, sequence (Q9H244 whole entry): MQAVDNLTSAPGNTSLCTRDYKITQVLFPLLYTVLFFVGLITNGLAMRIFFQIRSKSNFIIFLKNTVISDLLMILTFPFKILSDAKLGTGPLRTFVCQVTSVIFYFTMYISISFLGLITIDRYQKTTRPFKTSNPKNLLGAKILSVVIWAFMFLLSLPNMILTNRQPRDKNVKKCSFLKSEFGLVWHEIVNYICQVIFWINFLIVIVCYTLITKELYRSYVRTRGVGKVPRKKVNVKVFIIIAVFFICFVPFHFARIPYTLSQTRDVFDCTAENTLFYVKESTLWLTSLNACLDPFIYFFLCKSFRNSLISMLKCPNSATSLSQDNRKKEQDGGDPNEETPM
# Method in brief: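 CHO cells expressing recombinant P2Y₁₂ receptors, incubated with tritium-labeled 2-methyl-thio-adenosine 5'-diphosphate plus test compound; IC₅₀ from displacement curves, each point in triplicate; reference compound run with every compound set, and set re-analyzed if its IC₅₀ fell outside pre-set 95% confidence interval.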
# Platelet [1] = test: Inhibition of ADP-induced platelet aggregation in human platelet rich plasma assessed as remaining activity at 500 nM by in-vitro light transmission aggregometry assay; assay type: functional
# Method in brief: (§1)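 Light transmission aggregometry in human platelet-rich plasma; compound incubated, aggregation triggered with 3 µM ADP; remaining activity (RA) recorded at a single compound level (1000, 500 or 100 nM).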
# Platelet [2] = test: Inhibition of ADP-induced platelet aggregation in human platelet rich plasma assessed as remaining activity at 100 nM by in-vitro light transmission aggregometry assay; assay type: functional; method in brief: as §1
# Platelet [3] = test: Inhibition of ADP-induced platelet aggregation in human platelet rich plasma by in-vitro light transmission aggregometry assay; assay type: functional; conditions: Homo sapiens, Platelet, Plasma
# Method in brief: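 Human platelet-rich plasma incubated with compound, aggregation induced by 3 µM ADP and read by light transmission aggregometry; IC₅₀ derived from concentration–response curve.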
# [4] = Potency shift, ratio of IC50 for inhibition of ADP-induced platelet aggregation in human platelet rich plasma to IC50 for displacement of [3H]-2-methyl-thio-adenosine 5'-diphosphate from human recombinant P2Y12 expressed in CHO cell membranes
# [5] = Protein binding in human plasma; assay type: ADME, cell-free; conditions: read-out: PPB (converted)
# [6] = Solubility in neutral pH; assay type: physicochemical
# [7] = Solubility in basic pH; assay type: physicochemical
# Cytochrome P450 3A4 [8] = biological target: T1, Cytochrome P450 3A4 (Homo sapiens, UniProt P08684); test: Inhibition of CYP3A4 in human liver microsomes assessed as reduction in midazolam 1'-hydroxylation; assay type: ADME
# T1 sequence (P08684 whole entry): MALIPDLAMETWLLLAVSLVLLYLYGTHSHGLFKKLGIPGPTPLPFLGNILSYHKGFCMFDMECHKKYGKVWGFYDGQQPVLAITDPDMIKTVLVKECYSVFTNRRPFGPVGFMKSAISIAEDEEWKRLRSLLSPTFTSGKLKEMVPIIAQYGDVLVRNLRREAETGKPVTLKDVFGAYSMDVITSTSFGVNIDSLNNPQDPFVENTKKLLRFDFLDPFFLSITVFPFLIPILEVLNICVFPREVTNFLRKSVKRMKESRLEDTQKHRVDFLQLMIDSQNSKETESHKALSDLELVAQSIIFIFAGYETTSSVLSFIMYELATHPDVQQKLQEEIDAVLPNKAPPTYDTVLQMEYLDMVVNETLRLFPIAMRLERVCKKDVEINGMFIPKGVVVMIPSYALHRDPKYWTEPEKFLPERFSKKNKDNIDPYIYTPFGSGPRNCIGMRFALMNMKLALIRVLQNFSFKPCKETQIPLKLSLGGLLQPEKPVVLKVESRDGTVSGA
# Cytochrome P450 3A4 [9] = biological target: T1, Cytochrome P450 3A4; test: Inhibition of CYP3A4 in human liver microsomes assessed as reduction in testosterone 6beta-hydroxylation; assay type: ADME
# Cytochrome P450 2D6 = Cytochrome P450 2D6 (Homo sapiens, UniProt P10635); test: Inhibition of CYP2D6 in human liver microsomes assessed as reduction in dextromethorphan-O demethylation; assay type: ADME
# Cytochrome P450 2D6, sequence (P10635 whole entry): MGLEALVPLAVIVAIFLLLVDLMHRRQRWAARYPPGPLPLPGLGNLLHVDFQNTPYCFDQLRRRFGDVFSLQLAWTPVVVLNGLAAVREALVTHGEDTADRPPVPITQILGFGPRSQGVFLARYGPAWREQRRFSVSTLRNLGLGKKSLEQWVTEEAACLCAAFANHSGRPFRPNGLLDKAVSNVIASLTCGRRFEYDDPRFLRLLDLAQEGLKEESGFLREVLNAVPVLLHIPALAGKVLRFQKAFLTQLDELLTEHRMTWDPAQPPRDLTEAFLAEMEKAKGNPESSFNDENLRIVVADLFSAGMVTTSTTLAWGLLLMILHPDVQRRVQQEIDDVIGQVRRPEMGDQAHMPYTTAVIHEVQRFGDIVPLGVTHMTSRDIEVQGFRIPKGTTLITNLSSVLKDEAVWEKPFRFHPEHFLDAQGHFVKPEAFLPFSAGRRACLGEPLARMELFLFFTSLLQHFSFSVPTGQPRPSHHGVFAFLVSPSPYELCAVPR
# Cytochrome P450 2C9 = Cytochrome P450 2C9 (Homo sapiens, UniProt P11712); test: Inhibition of CYP2C9 in human liver microsomes assessed as reduction in diclofenac 4'-hydroxylation; assay type: ADME
# Cytochrome P450 2C9, sequence (P11712 whole entry): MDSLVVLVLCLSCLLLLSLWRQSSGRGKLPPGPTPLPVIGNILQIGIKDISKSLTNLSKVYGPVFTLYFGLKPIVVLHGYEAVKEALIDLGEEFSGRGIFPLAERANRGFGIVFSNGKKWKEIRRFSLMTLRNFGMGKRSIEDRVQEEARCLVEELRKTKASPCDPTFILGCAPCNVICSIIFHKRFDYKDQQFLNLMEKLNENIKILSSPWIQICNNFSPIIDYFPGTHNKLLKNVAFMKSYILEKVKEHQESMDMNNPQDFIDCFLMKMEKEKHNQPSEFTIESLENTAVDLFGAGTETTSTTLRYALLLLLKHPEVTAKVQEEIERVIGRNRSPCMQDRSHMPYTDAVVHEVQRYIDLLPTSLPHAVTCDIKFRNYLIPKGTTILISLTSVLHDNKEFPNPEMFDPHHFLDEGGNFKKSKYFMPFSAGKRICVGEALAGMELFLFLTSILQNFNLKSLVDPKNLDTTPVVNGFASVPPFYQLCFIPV
# Liver microsome [10] = test: Metabolic stability assay in human liver microsomes assessed as parent drug disappearance at 1 uM after 20 mins by HPLC and mass spectrometry method; assay type: ADME
# Liver microsome [11] = test: Metabolic stability assay in rat liver microsomes assessed as parent drug disappearance at 1 uM after 20 mins by HPLC and mass spectrometry method; assay type: ADME
# [12] = biological target: Voltage-gated inwardly rectifying potassium channel KCNH2 (Homo sapiens, UniProt Q12809); test: Inhibition of human ERG expressed in HEK cells by patch-clamp assay; assay type: cell-based; conditions: hek293
# Voltage-gated inwardly rectifying potassium channel KCNH2, sequence (Q12809 whole entry): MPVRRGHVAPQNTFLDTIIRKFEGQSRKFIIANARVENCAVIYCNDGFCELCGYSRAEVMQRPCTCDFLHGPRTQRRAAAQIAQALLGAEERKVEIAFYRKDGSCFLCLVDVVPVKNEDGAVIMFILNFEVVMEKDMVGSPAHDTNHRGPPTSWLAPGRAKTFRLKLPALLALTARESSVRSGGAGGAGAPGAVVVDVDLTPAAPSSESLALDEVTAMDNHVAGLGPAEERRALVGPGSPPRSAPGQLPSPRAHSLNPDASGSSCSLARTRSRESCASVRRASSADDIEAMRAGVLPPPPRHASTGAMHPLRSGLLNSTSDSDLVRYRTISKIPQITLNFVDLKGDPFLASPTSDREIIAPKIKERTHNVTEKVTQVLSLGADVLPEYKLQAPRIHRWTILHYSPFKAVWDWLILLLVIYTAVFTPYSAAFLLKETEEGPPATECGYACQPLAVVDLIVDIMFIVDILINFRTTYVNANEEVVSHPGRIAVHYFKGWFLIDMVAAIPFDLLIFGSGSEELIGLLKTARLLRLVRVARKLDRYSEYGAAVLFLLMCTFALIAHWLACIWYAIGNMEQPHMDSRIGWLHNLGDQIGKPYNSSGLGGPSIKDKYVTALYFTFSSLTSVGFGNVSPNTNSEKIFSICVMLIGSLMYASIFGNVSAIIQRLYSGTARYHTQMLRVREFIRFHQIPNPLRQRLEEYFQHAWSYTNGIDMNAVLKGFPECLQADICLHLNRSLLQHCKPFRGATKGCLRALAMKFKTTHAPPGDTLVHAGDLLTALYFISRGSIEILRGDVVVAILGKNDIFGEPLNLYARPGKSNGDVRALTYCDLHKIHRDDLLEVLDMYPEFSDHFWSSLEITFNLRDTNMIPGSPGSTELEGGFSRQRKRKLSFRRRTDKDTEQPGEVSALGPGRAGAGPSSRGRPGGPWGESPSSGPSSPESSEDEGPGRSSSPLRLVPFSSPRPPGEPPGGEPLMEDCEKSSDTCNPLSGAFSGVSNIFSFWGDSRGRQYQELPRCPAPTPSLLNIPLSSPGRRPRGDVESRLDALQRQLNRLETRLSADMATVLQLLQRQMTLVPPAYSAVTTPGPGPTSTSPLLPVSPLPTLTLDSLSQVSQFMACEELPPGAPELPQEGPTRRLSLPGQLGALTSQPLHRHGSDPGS
# [13] = Volume of distribution at steady state in Wistar rat at 1 mg/kg, iv or 10 mg/kg, po; assay type: ADME, organism-based; conditions: in vivo, read-out: Vdss
# Method in brief: (§2)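 Rats dosed by iv infusion at 1 mg/kg (n = 2) or orally at 10 mg/kg (n = 3); plasma levels measured, limit of quantification ca. 1 ng/mL.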
# [14] = Half life in Wistar rat at 1 mg/kg, iv or 10 mg/kg, po; assay type: ADME, organism-based; conditions: in vivo; method in brief: as §2
# Rattus norvegicus [15] = test: AUC in Wistar rat at 10 mg/kg, po; assay type: ADME, organism-based, Plasma; design: dose 10 mg/kg, route oral; conditions: in vivo; method in brief: as §2
# [16] = (§3) Cmax in Wistar rat at 10 mg/kg, po; assay type: ADME, organism-based; design: dose 10 mg/kg, route oral; conditions: Wistar, in vivo; method in brief: as §2
# Rattus norvegicus [17] = test: Oral bioavailability in Wistar rat at 10 mg/kg; assay type: ADME, organism-based; conditions: in vivo; method in brief: as §2
# [18] = biological target: P2Y purinoceptor 1 (Homo sapiens) (UniProt P47900); test: Antagonist activity against P2Y1 (unknown origin) assessed as inhibition of agonist binding up to 10 uM
# P2Y purinoceptor 1 (Homo sapiens), sequence (P47900 whole entry): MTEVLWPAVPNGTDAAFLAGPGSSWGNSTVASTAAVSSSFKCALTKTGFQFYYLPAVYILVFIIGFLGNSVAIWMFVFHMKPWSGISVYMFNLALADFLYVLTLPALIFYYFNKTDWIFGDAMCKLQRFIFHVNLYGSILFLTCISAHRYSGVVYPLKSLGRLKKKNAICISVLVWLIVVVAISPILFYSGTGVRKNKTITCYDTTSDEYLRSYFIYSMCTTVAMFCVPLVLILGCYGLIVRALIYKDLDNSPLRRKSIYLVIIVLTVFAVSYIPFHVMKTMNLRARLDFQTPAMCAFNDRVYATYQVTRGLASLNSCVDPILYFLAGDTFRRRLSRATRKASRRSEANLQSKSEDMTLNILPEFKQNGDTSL
# [19] = biological target: P2Y purinoceptor 2 (Homo sapiens) (UniProt P41231); test: Antagonist activity against P2Y2 (unknown origin) assessed as inhibition of agonist binding up to 10 uM
# P2Y purinoceptor 2 (Homo sapiens), sequence (P41231 whole entry): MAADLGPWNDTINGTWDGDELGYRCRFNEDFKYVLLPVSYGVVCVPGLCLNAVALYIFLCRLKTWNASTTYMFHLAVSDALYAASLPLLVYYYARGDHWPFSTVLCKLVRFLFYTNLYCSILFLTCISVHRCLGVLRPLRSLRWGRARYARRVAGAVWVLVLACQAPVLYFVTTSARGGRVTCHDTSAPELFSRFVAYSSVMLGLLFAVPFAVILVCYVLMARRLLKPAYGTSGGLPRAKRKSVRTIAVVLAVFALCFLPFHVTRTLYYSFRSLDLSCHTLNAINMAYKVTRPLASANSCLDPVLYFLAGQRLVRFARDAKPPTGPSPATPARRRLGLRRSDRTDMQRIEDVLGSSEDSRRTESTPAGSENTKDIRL
# [20] = biological target: P2Y purinoceptor 4 (Homo sapiens) (UniProt P51582); test: Antagonist activity against P2Y4 (unknown origin) assessed as inhibition of agonist binding up to 10 uM
# P2Y purinoceptor 4 (Homo sapiens), sequence (P51582 whole entry): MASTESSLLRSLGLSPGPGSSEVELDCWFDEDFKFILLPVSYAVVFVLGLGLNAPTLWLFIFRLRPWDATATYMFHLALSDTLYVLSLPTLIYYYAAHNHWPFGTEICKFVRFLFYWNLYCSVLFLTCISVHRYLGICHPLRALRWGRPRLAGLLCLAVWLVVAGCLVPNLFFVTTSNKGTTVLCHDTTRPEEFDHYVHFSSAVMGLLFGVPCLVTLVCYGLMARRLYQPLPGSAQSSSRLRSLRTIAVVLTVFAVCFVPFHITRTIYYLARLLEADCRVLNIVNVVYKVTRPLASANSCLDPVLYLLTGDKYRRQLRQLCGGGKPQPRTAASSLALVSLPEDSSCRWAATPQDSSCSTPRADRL
# [21] = biological target: P2Y purinoceptor 6 (Homo sapiens) (UniProt Q15077); test: Antagonist activity against P2Y6 (unknown origin) assessed as inhibition of agonist binding up to 10 uM
# P2Y purinoceptor 6 (Homo sapiens), sequence (Q15077 whole entry): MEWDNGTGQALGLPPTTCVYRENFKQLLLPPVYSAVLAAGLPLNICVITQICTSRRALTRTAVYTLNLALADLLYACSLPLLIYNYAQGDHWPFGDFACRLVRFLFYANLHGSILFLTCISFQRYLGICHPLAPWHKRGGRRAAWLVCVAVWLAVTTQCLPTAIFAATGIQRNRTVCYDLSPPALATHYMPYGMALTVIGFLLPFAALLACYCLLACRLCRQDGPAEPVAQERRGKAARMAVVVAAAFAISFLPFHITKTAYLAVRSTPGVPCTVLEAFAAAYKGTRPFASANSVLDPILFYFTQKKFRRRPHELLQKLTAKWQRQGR
# [22] = biological target: T2, P2Y purinoceptor 11 (Homo sapiens) (UniProt Q96G91); test: Antagonist activity against P2Y11 (unknown origin) assessed as inhibition of agonist binding up to 10 uM
# T2 sequence (whole entry): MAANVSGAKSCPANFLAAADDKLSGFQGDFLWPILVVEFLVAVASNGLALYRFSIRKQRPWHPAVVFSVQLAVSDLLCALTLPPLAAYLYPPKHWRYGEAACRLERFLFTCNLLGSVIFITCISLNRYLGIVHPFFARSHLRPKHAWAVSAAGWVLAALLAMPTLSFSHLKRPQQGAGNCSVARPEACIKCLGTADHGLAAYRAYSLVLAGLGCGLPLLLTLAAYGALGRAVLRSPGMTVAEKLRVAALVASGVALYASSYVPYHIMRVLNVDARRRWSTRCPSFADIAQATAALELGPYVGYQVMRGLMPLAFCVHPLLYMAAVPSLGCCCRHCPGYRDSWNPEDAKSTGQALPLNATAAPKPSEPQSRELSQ
# [23] = biological target: T3, P2Y purinoceptor 13 (Homo sapiens) (UniProt Q9BPV8); test: Antagonist activity against P2Y13 (unknown origin) assessed as inhibition of agonist binding up to 10 uM
# T3 sequence (whole entry): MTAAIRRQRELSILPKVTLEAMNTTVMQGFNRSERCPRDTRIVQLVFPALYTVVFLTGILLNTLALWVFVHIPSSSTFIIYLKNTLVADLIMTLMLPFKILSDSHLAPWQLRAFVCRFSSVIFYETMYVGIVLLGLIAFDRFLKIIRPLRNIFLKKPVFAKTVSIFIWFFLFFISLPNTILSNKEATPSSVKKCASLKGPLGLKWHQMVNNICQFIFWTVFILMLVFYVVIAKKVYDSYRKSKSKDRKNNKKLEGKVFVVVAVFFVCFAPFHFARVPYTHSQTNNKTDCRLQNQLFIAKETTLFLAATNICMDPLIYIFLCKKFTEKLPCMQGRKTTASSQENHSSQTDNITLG
# [24] = biological target: T4, P2X purinoceptor 1 (Homo sapiens) (UniProt P51575); test: Antagonist activity against P2X1 (unknown origin)
# T4 sequence (whole entry): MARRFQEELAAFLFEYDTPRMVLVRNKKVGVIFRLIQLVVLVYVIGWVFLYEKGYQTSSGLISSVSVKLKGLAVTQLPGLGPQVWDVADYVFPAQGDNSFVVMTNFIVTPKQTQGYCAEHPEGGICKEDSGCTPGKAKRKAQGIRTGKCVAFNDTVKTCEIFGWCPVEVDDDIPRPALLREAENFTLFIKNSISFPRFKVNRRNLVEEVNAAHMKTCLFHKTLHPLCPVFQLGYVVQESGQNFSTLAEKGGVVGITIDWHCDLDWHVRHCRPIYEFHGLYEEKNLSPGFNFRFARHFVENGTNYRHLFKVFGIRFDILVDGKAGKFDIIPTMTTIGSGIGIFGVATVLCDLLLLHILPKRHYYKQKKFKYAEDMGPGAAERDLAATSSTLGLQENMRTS
# [25] = biological target: T5, P2X purinoceptor 2 (Homo sapiens) (UniProt Q9UBL9); test: Antagonist activity against P2X2 (unknown origin)
# T5 sequence (whole entry): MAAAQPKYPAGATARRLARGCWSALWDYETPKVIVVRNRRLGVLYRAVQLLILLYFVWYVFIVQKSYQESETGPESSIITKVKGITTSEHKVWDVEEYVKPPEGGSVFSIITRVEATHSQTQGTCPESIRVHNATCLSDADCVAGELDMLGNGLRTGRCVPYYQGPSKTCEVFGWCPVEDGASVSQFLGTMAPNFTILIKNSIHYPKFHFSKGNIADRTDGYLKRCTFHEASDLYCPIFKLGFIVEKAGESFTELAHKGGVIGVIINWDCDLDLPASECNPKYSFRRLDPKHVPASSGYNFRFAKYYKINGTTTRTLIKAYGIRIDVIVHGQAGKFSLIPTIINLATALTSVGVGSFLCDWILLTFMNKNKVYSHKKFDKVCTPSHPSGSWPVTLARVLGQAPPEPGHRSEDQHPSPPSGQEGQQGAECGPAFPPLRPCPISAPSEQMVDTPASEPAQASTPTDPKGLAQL
# [26] = biological target: T6, P2X purinoceptor 3 (Homo sapiens) (UniProt P56373); test: Antagonist activity against P2X3 (unknown origin)
# T6 sequence (whole entry): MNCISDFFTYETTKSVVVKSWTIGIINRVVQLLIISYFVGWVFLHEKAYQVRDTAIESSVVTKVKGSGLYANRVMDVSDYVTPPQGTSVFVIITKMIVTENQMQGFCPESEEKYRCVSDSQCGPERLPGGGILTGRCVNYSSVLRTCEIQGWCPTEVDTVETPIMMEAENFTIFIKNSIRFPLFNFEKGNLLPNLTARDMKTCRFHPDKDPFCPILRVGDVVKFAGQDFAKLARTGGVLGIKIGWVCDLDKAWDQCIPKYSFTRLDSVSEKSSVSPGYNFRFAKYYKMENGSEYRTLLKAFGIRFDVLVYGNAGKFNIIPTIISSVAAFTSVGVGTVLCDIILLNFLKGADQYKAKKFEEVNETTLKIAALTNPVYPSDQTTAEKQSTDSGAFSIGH
# [27] = biological target: T7, P2X purinoceptor 4 (Homo sapiens) (UniProt Q99571); test: Antagonist activity against P2X4 (unknown origin)
# T7 sequence (whole entry): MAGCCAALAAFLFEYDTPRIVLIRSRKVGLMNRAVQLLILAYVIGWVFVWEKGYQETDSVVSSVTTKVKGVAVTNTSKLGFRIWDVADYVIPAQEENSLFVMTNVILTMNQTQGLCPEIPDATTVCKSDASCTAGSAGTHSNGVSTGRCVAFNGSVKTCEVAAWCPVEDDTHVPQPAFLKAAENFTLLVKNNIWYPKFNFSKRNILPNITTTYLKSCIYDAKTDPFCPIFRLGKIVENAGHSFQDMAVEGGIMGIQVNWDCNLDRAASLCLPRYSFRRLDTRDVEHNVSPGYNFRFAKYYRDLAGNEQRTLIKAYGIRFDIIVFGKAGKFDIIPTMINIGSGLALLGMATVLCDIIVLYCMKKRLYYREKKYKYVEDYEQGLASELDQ
# [28] = biological target: T8, P2X purinoceptor 7 (Homo sapiens) (UniProt Q99572); test: Antagonist activity against P2X7 (unknown origin)
# T8 sequence (whole entry): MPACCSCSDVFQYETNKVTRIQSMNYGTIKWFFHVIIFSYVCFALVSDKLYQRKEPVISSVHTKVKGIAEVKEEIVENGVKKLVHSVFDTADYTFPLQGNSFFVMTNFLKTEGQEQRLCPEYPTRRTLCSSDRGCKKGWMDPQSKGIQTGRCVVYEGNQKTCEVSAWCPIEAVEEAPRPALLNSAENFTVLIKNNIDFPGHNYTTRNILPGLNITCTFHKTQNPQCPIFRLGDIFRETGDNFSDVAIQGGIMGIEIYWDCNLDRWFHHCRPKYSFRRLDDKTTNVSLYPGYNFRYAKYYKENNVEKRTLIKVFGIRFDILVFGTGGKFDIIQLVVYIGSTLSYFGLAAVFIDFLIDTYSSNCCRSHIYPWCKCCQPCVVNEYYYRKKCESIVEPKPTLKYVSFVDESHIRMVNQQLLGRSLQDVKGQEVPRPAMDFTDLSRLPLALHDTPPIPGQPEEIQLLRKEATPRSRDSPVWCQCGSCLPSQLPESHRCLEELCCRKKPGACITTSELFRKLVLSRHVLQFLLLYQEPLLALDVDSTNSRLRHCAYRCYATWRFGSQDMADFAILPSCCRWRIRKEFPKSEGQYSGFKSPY
# Rattus norvegicus [29] = test: as §3; assay type: ADME, organism-based; design: dose 10 mg/kg, route oral; conditions: in vivo, BLD = below limit of detection; method in brief: as §2
IC50 (Platelet [3]) [nM],solubility [6],solubility [7],inhibition (INH) (Cytochrome P450 3A4 [8]),inhibition (INH) (Cytochrome P450 3A4 [9]),inhibition (INH) (Cytochrome P450 2D6),inhibition (INH) (Cytochrome P450 2C9),Stability (Liver microsome [10]),Stability (Liver microsome [11]),SMILES,Activity (Platelet [1]) [%],Activity (Platelet [2]) [%],Ratio IC50 [4],inhibition (INH) [12],also measured
114,soluble,soluble,Not Active,Not Active,Not Active,Not Active,Stable,Stable,CCOC(=O)N1CCN(C(=O)[C@H](CCC(=O)O)NC(=O)c2cc(NCCO)nc(-c3ccccc3)n2)CC1,<30,<70,0.67,Not Active,IC50 (P2Y purinoceptor 12): 169 nM; fraction unbound [5]: 0.135; Vd [13]: 1 L/kg; half-life [14]: 12 min; AUC (Rattus norvegicus [15]): 8.44 nM·h; Cmax [16]: 17.5 nM; F (Rattus norvegicus [17]): 3%
,,,,,,,,,CCCCOC(=O)N1CCN(C(=O)[C@H](CCC(=O)O)NC(=O)c2cc([C@H]3C[C@@H]3COC)nc(-c3ccccc3)n2)CC1,,,,,inhibition [18]: inactive; inhibition [19]: inactive; inhibition [20]: inactive; inhibition [21]: inactive; inhibition [22]: inactive; inhibition [23]: inactive; inhibition [24]: inactive; inhibition [25]: inactive; inhibition [26]: inactive; inhibition [27]: inactive; inhibition [28]: inactive
126,soluble,soluble,Not Active,Not Active,Not Active,Not Active,Stable,Stable,CCOC(=O)N1CCN(C(=O)[C@H](CCC(=O)O)NC(=O)c2cc(-c3ccc[n+]([O-])c3)nc(-c3ccccc3)n2)CC1,<30,<70,0.98,Not Active,AUC (Rattus norvegicus [15]; BLD = below limit of detection): BLD; Cmax (Rattus norvegicus [29]): BLD
